In data set [1] the test system is Mus musculus. Kind of data set: Toxicity in Swiss mouse assessed as time spent on rotating rod at 40 mg/kg, po administered 1 hr prior to testing (reference value: 119 +/- 1 secs). Format: organism-based. Also noted: dose 40 mg/kg, route oral. The following applies: in vivo.
Data set [2] deals with Mus musculus. Kind of data set: Antinociceptive activity in po dosed Swiss mouse assessed as inhibition of formaldehyde-induced nociceptive response in right hind paw administered 1 hr followed by formaldehyde challenge measured over 5 mins. Type of data set: functional, organism-based. The essentials: (§1)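 Female Swiss mice received vehicle (0.5% CMC, 4 ml/kg) or compound p.o. at 50–150 mg/kg, or at 3–30 mg/kg, 1 h before 20 µL of 0.92% formaldehyde s.c. into the dorsal right hindpaw. Paw-licking time was scored at 0–5 min (first phase) and 15–30 min (second phase). n = 9. Data: mean ± S.E.M., one-way ANOVA with Newman–Keuls.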

Data set [3] has as its system Mus musculus. Description: Antinociceptive activity in Swiss mouse assessed as inhibition of formaldehyde-induced nociceptive response in right hind paw at 100 to 150 mg/kg, po administered 1 hr followed by formaldehyde challenge measured 15 to 30 mins. Format: functional, organism-based. The method in brief:
as §1

For data set [4], the system named is Mus musculus. Kind of data set: Antinociceptive activity in Swiss mouse assessed as inhibition of formaldehyde-induced nociceptive response in right hind paw at 3 to 30 mg/kg, po administered 1 hr followed by formaldehyde challenge. Type of data set: functional, organism-based. The method in brief:
as §1

For data set [5], the system named is Mus musculus. Description: Antinociceptive activity in Swiss mouse assessed as inhibition of formaldehyde-induced nociceptive response in right hind paw at 100 mg/kg, po administered 1 hr followed by formaldehyde challenge measured over 5 mins. Format: functional, organism-based. Also noted: dose 100 mg/kg. The essentials:
as §1

Data set [6] concerns Mus musculus. Kind of data set: Antinociceptive activity in Swiss mouse assessed as inhibition of formaldehyde-induced nociceptive response in right hind paw at 100 mg/kg, po administered 1 hr followed by formaldehyde challenge measured for 15 to 30 mins. More on the design: dose 100 mg/kg. Format: functional, organism-based. The method in brief: as §1
The test system of data set [7] is Mus musculus. Kind of data set: Toxicity in Swiss mouse assessed as time spent on rotating rod at 150 mg/kg, po administered 1 hr prior to testing (reference value: 120 secs). The settings on record: in vivo. Format: organism-based. Also noted: dose 150 mg/kg, route oral. The essentials: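 Female Swiss mice were trained on a rota-rod (14 rpm) over 3 days, with a 2 min cut-off. After baseline timing, they were dosed p.o. with vehicle (0.5% CMC, 4 ml/kg), compound at 150 mg/kg, or phenobarbital 40 mg/kg as positive control, and retested 1 h later. n = 9.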

Data set [8] is described as follows: Cmax in Swiss mouse at 100 mg/kg, po by LC-MS/MS analysis. The settings on record: in vivo. Also noted: dose 100 mg/kg, route oral. Format: ADME, organism-based. The method in brief:
(§2)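 Female Swiss mice (25–30 g), fasted 12 h, given 100 mg/kg p.o. as a suspension in 0.5% CMC (4 mL/kg). Heparinized blood was centrifuged and plasma stored at −70 °C. Plasma was run by LC–MS/MS on a C18 column with methanol/2 mM ammonium acetate + 0.03% formic acid (33:67). Values are mean ± S.E.M.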

Data set [9] is described as follows: Tmax in Swiss mouse at 100 mg/kg, po by LC-MS/MS analysis. Also noted: dose 100 mg/kg, route oral. Type of data set: ADME, organism-based. The following applies: in vivo. The method in brief:
as §2

The nature of data set [10]: AUC (0 to t) in Swiss mouse at 100 mg/kg, po by LC-MS/MS analysis. Format: ADME, organism-based. Also noted: dose 100 mg/kg, route oral. The settings on record: plasma. The method in brief: as §2
Data set [11] is described as follows: AUC (0 to infinity) in Swiss mouse at 100 mg/kg, po by LC-MS/MS analysis. Type of data set: ADME, organism-based. Also noted: time infinity, dose 100 mg/kg, route oral. The following applies: plasma. The method in brief:
as §2

The nature of data set [12]: Half life in Swiss mouse at 100 mg/kg, po by LC-MS/MS analysis. Also noted: dose 100 mg/kg, route oral. Format: ADME, organism-based. The following applies: in vivo. The essentials: as §2
The subject of data set [13] is Plasma. Kind of data set: Drug metabolism in Swiss mouse plasma assessed as nitrite level at 100 mg/kg, po measured after 0.25 to 3 hrs by Griess assay. Type of data set: ADME, organism-based. The settings on record: in vivo. More on the design: dose 100 mg/kg, route oral. The essentials:
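Female Swiss mice fasted 12 h received vehicle (0.5% CMC, 4 ml/kg) or compound at 100 mg/kg p.o. After ketamine/xylazine anesthesia at 15 min, 1 h and 3 h, blood was taken from the abdominal artery to avoid hemolysis. Heparinized plasma, stored at −70 °C, was mixed 1:1 with Griess reagent for 10 min at room temperature. A540 read against blank plasma; n = 7.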
(Nitrite, measured by Griess reagent, commonly stands in for NO production.)

Data set [14] concerns Plasma. Description: Drug metabolism in Swiss mouse plasma assessed as formation of nicotinamide at 100 mg/kg, po after 10 hrs by LC-MS/MS analysis. Type of data set: ADME, organism-based. Also noted: dose 100 mg/kg, route oral. The following applies: in vivo. The method in brief: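 Female Swiss mice fasted 12 h received 100 mg/kg p.o. in 0.5% CMC. Six mice per time point were sampled by decapitation from 5 min to 10 h, plus six untreated controls. Heparinized plasma stored at −70 °C. Nicotinamide measured by LC–MS/MS (C18, methanol/ammonium acetate–formic acid mobile phase).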

For data set [15], the system named is Mus musculus. Kind of data set: Antinociceptive activity in Swiss mouse assessed as inhibition of formaldehyde-induced nociceptive response in right hind paw at 50 to 150 mg/kg, po administered 5 mins followed by formaldehyde challenge measured over 5 mins. Format: functional, organism-based. The method in brief:
(§3)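 Female Swiss mice received compound p.o. (50, 100 or 150 mg/kg in 0.5% CMC) 5 min before s.c. injection of 0.92% formaldehyde (20 µL) into the right hindpaw. Licking time was recorded at 0–5 min and 15–30 min; n = 9. ANOVA with Newman–Keuls.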

Data set [16] deals with Mus musculus. Kind of data set: Antinociceptive activity in Swiss mouse assessed as inhibition of formaldehyde-induced nociceptive response in right hind paw at 50 to 150 mg/kg, po administered 5 mins followed by formaldehyde challenge measured for 15 to 30 mins. Type of data set: functional, organism-based. The method in brief: as §3
Data set [17] has as its system Mus musculus. Kind of data set: Antinociceptive activity in Swiss mouse assessed as inhibition of formaldehyde-induced nociceptive response in right hind paw at 150 mg/kg, po administered 1 hr followed by formaldehyde challenge measured over 5 mins. More on the design: dose 150 mg/kg. Type of data set: functional, organism-based. The method in brief: as §1
Data set [18] deals with Mus musculus. Kind of data set: Antinociceptive activity in Swiss mouse assessed as inhibition of formaldehyde-induced nociceptive response in right hind paw at 150 mg/kg, po administered 1 hr followed by formaldehyde challenge measured 15 to 30 mins. Type of data set: functional, organism-based. Also noted: dose 150 mg/kg. The essentials: as §1

SMILES strings stand for the structures. Activity calls are given as the source filed them.

As for `CCC1(c2ccccc2)C(=O)NC(=O)NC1=O` [PHENOBARBITAL], in data set [1], the Time is listed as 26 s.
`O=C(NCCO[N+](=O)[O-])c1cccnc1` [NICORANDIL]: in [2], the inhibition entry is “Dose-dependent effect”. Also, the inhibition entry in [3], in data set [5] and in [6] was “Active” each time. Moreover, the inhibition entry in data set [4] is “inactive”. Further, the Time in data set [7] was 120 s. In data set [8], this compound showed a Cmax of 42600 ng/mL. Moreover, the time to peak (Tmax) in data set [9] is 40.2 min. Moreover, the AUC(0-t) in [10] came out at 121 µg·h/mL. In addition, in data set [11], the AUC(0-inf) is 123 µg·h/mL. The compound further gave a half-life in data set [12] of 90 min. The Drug metabolism entry in [13] and in [14] was “metabolite_detected” in each case.
As to `O=C(NCCO)c1ccncc1`, the inhibition result in [15] and in data set [16] was “inactive” each time.
Regarding `O=C(NCCO)c1cccnc1`, the inhibition entry in data set [15] and in data set [16] was “inactive” in each case.
Consider `O=C(NCCO)c1ccccn1`, for which the inhibition result in data set [15] and in data set [16] was “inactive” in each case.
`O=C(NCCO[N+](=O)[O-])c1ccccn1`: the inhibition result in data set [17], in [18], in data set [5] and in [6] was “Active” in each case. The inhibition entry in data set [15] and in [16] was “inactive” throughout. The Time in [7] came to 120 s. Further, the maximum concentration (Cmax) in data set [8] came out at 30800 ng/mL. Moreover, the Tmax in [9] was found to be 6.6 min. For the same compound, the AUC(0-t) in data set [10] came to 10.1 µg·h/mL. The compound also yielded a total exposure AUC(0-inf) in [11] of 10.1 µg·h/mL. The compound also showed a half-life in data set [12] of 66 min. Also, the Drug metabolism entry in data set [13] is “metabolite_notdetected”; in data set [14], “metabolite_detected”.
Turning to `O=C(NCCO[N+](=O)[O-])c1ccncc1`, the inhibition result in data set [3], in data set [5] and in data set [6] was “Active” each time. Also, the Time in [7] stood at 120 s. The same compound returned a Cmax in data set [8] of 49400 ng/mL. For the same compound, the Tmax in data set [9] turned out to be 52.8 min. Further, the AUC(0-t) in data set [10] worked out at 160 µg·h/mL. This compound also returned an AUC(0-inf) in data set [11] of 160 µg·h/mL. The compound also gave a half-life in data set [12] of 45.6 min. Further, the Drug metabolism result in data set [13] and in [14] was “metabolite_detected” in each case.

One may read the Cmax as the peak of the concentration-time curve. By Tmax is commonly meant the time from dosing to the highest level. By AUC(0-t) is commonly meant exposure summed from dosing to a finite time, without extrapolation to infinity. A low value points to low exposure. By AUC(0-inf) is commonly meant the area under the concentration-time curve extrapolated to infinity. As usually defined, the half-life is the time in which the quantity being followed falls by half. A higher half-life goes with slow decline.
